Measurements as given in ChEMBL document CHEMBL3774373, “Activity and Predicted Nephrotoxicity of Synthetic Antibiotics Based on Polymyxin B” (J Med Chem, 2016).
Values after ≈ are worked out from the molar mass of the structure shown. Numbered stars: 1 amine (or outer) side, 2 acyl side, 3 side chain; on linkers, the order of the positions; unused ones are H or OH. Bridge positions count the residues as written; N and C are the ends. Square brackets hold non-standard residues; d marks the D form. Peptide text beside a SMILES is read from it. * marks the point of attachment. ξ: configuration not given here. ξGly(octyl) = CCCCCCCCC(N)C(=O)O; NH(2-ClPh) = Clc1ccccc1N*; dDab = NCC[C@@H](N)C(=O)O; hSer = N[C@@H](CCO)C(=O)O; Octanoyl = CCCCCCCC(=O)*; Dab = NCC[C@H](N)C(=O)O; CO = O=C([*:1])[*:2]

Experiments:
[1] = tested on: Acinetobacter baumannii; experiment: Antibacterial activity against Acinetobacter baumannii ATCC 19606 after 18 hrs by 2 fold serial dilution method; assay type: functional; settings: ATCC 19606, 18 h
Procedure, shortened: (§1)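 Overnight cultures in nutrient or Mueller Hinton broth at 37 °C with shaking, diluted 50-fold into fresh MHB and grown 1.5–3 h to mid-log. Inoculum 5×10^5 CFU/mL in 2-fold serial dilutions, final range 32 to 0.015 μg/mL. MIC read visually after 18 h at 37 °C as the lowest concentration with no visible growth.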

[2] = tested on: Klebsiella pneumoniae; experiment: Antibacterial activity against Klebsiella pneumoniae ATCC 13883 after 18 hrs by 2 fold serial dilution method; assay type: functional; settings: ATCC 13883, 18 h; procedure, shortened: as §1
[3] = tested on: Pseudomonas aeruginosa; experiment: Antibacterial activity against Pseudomonas aeruginosa ATCC 27853 after 18 hrs by 2 fold serial dilution method; assay type: functional; settings: ATCC 27853, 18 h; procedure, shortened: as §1
[4] = tested on: Klebsiella pneumoniae; experiment: Antibacterial activity against clinical isolate carbapenem and polymyxin resistant Klebsiella pneumoniae 138-16357-20362 after 18 hrs by 2 fold serial dilution method; assay type: functional; settings: 138-16357-20362, 18 h
Procedure, shortened: (§2)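 Polymyxin-resistant clinical isolates were grown overnight at 37 °C in NB or MHB with shaking, diluted 50-fold in MHB and grown 1.5–3 h to mid-log phase. The inoculum was 5×10^5 CFU/mL. Compounds were 2-fold broth serial dilutions, final 32 to 0.015 μg/mL; the polymyxin controls ran 128–0.06 μg/mL. The MIC was the lowest concentration with no visible growth after 18 h at 37 °C.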

[5] = tested on: Pseudomonas aeruginosa; experiment: Antibacterial activity against clinical isolate polymyxin resistant Pseudomonas aeruginosa PA9704 after 18 hrs by 2 fold serial dilution method; assay type: functional; settings: PA9704, 18 h; procedure, shortened: as §2
[6] = tested on: Escherichia coli; experiment: Antibacterial activity against Escherichia coli ATCC 25922 after 18 hrs by 2 fold serial dilution method; assay type: functional; settings: ATCC 25922, 18 h; procedure, shortened: as §1
[7] = tested on: Staphylococcus aureus; experiment: microbe, parasite or virus in culture; settings: ATCC 25923, 18 h
[8] = tested on: Klebsiella pneumoniae; experiment: Antibacterial activity against clinical isolate carbapenem and polymyxin resistant Klebsiella pneumoniae Koprana 100650661:1 after 18 hrs by 2 fold serial dilution method; assay type: functional; settings: Koprana 100650661:1, 18 h; procedure, shortened: as §2
[9] = tested on: Acinetobacter baumannii; experiment: Antibacterial activity against clinical isolate carbapenem and polymyxin resistant Acinetobacter baumannii Ptyela 100734512:2 after 18 hrs by 2 fold serial dilution method; assay type: functional; settings: Ptyela 100734512:2, 18 h; procedure, shortened: as §2
[10] = Cytotoxicity against human HepG2 cells after 24 hrs by resazurin assay; assay type: cell-based; settings: HepG2 cells
[11] = tested on: Klebsiella pneumoniae; experiment: Antibacterial activity against Klebsiella pneumoniae ATCC BAA-2146 expressing NDM-1 after 18 hrs by 2 fold serial dilution method; assay type: functional; settings: ATCC BAA-2146, 18 h
Procedure, shortened: (§3)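 Overnight cultures at 37 °C in nutrient or Mueller Hinton broth with shaking were diluted 50-fold in MHB and grown 1.5–3 h to mid-log phase. The inoculum was 5×10^5 CFU/mL in MHB. Compounds were 2-fold serially diluted, final 32 to 0.015 μg/mL. After 18 h at 37 °C, the MIC was read visually as the lowest concentration with no visible growth.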

[12] = tested on: Klebsiella pneumoniae; experiment: Antibacterial activity against multidrug resistant Klebsiella pneumoniae ATCC 700603 after 18 hrs by 2 fold serial dilution method; assay type: functional; settings: Klebsiella pneumoniae, 700603, 18 h; procedure, shortened: as §3
[13] = tested on: Pseudomonas aeruginosa; experiment: Antibacterial activity against clinical isolate polymyxin resistant Pseudomonas aeruginosa FADDI-PA070 after 18 hrs by 2 fold serial dilution method; assay type: functional; settings: FADDI-PA070, 18 h; procedure, shortened: as §2

SMILES	MIC [1]	MIC [2]	MIC [3]	MIC [4]	MIC [5]	MIC [6]	MIC [7]	MIC [8]	MIC [9]	CC50 at 24 h [10]	MIC [11]	MIC [12]	MIC [13]
CCCCCCCC(=O)N[C@@H](CCN)C(=O)N[C@H](C(=O)N[C@@H](CCN)C(=O)N[C@H]1CCNC(=O)[C@H]([C@@H](C)O)NC(=O)[C@H](CCN)NC(=O)[C@H](CCN)NC(=O)[C@H](CC(C)C)NC(=O)[C@@H](Cc2ccccc2)NC(=O)[C@H](CCO)NC1=O)[C@@H](C)O (Octanoyl-[Dab]T[Dab][Dab][hSer][dF]L[Dab][Dab]T; lactam 4-C)	> 32 µg/mL	> 32 µg/mL	> 32 µg/mL	> 32 µg/mL	> 32 µg/mL	16 µg/mL (≈ 13.4 µM)	> 32 µg/mL	> 32 µg/mL	> 32 µg/mL	> 300 µM	32 µg/mL (≈ 26.9 µM)	> 32 µg/mL	> 32 µg/mL
CC(C)C[C@@H]1NC(=O)[C@@H](Cc2ccccc2)NC(=O)[C@H](CCN)NC(=O)[C@@H](NC(=O)[C@@H](CCN)NC(=O)[C@@H](NC(=O)[C@H](CCN)NC(=O)Nc2ccccc2Cl)[C@@H](C)O)CCNC(=O)[C@H]([C@@H](C)O)NC(=O)[C@H](CCN)NC(=O)[C@H](CCN)NC1=O ({NH(2-ClPh)-CO}-[Dab]T[dDab][Dab][Dab][dF]L[Dab][Dab]T; lactam 4-C)	2 µg/mL (≈ 1.64 µM)	0.5 µg/mL (≈ 0.411 µM)	0.5 µg/mL (≈ 0.411 µM)	> 32 µg/mL	> 32 µg/mL	1 µg/mL (≈ 0.822 µM)	> 32 µg/mL	> 32 µg/mL	> 32 µg/mL	> 300 µM	1 µg/mL (≈ 0.822 µM)	0.5 µg/mL (≈ 0.411 µM)	16 µg/mL (≈ 13.1 µM)
CCCCCCCC(=O)N[C@@H](CCN)C(=O)N[C@H](C(=O)N[C@H](CCN)C(=O)N[C@H]1CCNC(=O)[C@H]([C@@H](C)O)NC(=O)[C@H](CCN)NC(=O)[C@H](CCN)NC(=O)[C@H](CC(C)C)NC(=O)[C@@H](Cc2ccccc2)NC(=O)[C@H](CCN)NC1=O)[C@@H](C)O (Octanoyl-[Dab]T[dDab][Dab][Dab][dF]L[Dab][Dab]T; lactam 4-C)	1 µg/mL (≈ 0.841 µM)	0.5 µg/mL (≈ 0.42 µM)	2 µg/mL (≈ 1.68 µM)	> 32 µg/mL	32 µg/mL (≈ 26.9 µM)	4 µg/mL (≈ 3.36 µM)	> 32 µg/mL	> 32 µg/mL	> 32 µg/mL	> 300 µM	4 µg/mL (≈ 3.36 µM)	1 µg/mL (≈ 0.841 µM)	> 32 µg/mL
CCCCCCCC(=O)NCC(=O)N[C@@H](CCN)C(=O)N[C@H](C(=O)N[C@H]1CCNC(=O)[C@H]([C@@H](C)O)NC(=O)[C@H](CCN)NC(=O)[C@H](CCN)NC(=O)[C@H](CC(C)C)NC(=O)[C@@H](Cc2ccccc2)NC(=O)[C@H](CCN)NC1=O)[C@@H](C)O (Octanoyl-G[Dab]T[Dab][Dab][dF]L[Dab][Dab]T; lactam 4-C)	> 32 µg/mL	32 µg/mL (≈ 27.9 µM)	2 µg/mL (≈ 1.74 µM)	> 32 µg/mL	> 32 µg/mL	16 µg/mL (≈ 14 µM)	> 32 µg/mL	> 32 µg/mL	> 32 µg/mL	> 300 µM	16 µg/mL (≈ 14 µM)	8 µg/mL (≈ 6.98 µM)	> 32 µg/mL
CCCCCCCCC1NC(=O)[C@H](CCN)NC(=O)[C@@H](NC(=O)[C@H](CCN)NC(=O)[C@@H](NC(=O)[C@H](CCN)NC(=O)CCCCCCC)[C@@H](C)O)CCNC(=O)[C@H]([C@@H](C)O)NC(=O)[C@H](CCN)NC(=O)[C@H](CCN)NC(=O)[C@H](CC(C)C)NC1=O (stereo not given in full) (Octanoyl-[Dab]T[Dab][Dab][Dab][ξGly(octyl)]L[Dab][Dab]T; lactam 4-C)	1 µg/mL (≈ 0.825 µM)	2 µg/mL (≈ 1.65 µM)	2 µg/mL (≈ 1.65 µM)	16 µg/mL (≈ 13.2 µM)	8 µg/mL (≈ 6.6 µM)	2 µg/mL (≈ 1.65 µM)	16 µg/mL (≈ 13.2 µM)	16 µg/mL (≈ 13.2 µM)	16 µg/mL (≈ 13.2 µM)	254 µM	1 µg/mL (≈ 0.825 µM)	1 µg/mL (≈ 0.825 µM)	4 µg/mL (≈ 3.3 µM)
